{"source": "ChEMBL document CHEMBL4680095", "about": "“Potent Antitumor Activities and Structure Basis of the Chiral β-Lactam Bridged Analogue of Combretastatin A-4 Binding to Tubulin” (J Med Chem, 2016)", "key": {"[1]": {"assay": "Inhibition of pig brain tubulin polymerization incubated for 20 mins by spectrophotometry", "type": "tissue-based, Sus scrofa"}, "[2]": {"test_system": "A2780", "assay": "Growth inhibition of human A2780 cells", "type": "functional, cell-based"}, "[3]": {"test_system": "MDA-MB-231", "assay": "Growth inhibition of human MDA-MB-231 cells", "type": "functional, cell-based"}, "[4]": {"test_system": "SK-OV-3", "assay": "Growth inhibition of human SK-OV-3 cells", "type": "functional, cell-based"}, "[5]": {"test_system": "HeLa", "assay": "Growth inhibition of human HeLa cells", "type": "functional, cell-based"}, "[6]": {"test_system": "A2780", "assay": "Antitumor activity against human A2780 cells xenografted in Balb/C mouse assessed as inhibition of tumor growth at 12.5 mg/kg, ip dosed once every 2 days", "type": "functional, organism-based", "details": "time 2.0 day", "in_short": "(§1)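 Xenograft model built by subcutaneous inoculation of A2780 cells into female Balb/C nude mice, then treated at 12.5 mg/kg. Read-outs named per line: tumor growth, main organs examined for abnormalities, body weight monitored.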"}, "[7]": {"assay": "Toxicity in Balb/C mouse xenografted with human A2780 cells assessed as induction of body weight loss at 12.5 mg/kg, ip dosed once every 2 days", "type": "organism-based", "details": "in vivo, 48 h, time 2 day", "in_short": "as §1"}, "[8]": {"assay": "Toxicity in Balb/C mouse xenografted with human A2780 cells assessed as induction of abnormalities of visceral organs at 12.5 mg/kg, ip dosed once every 2 days", "type": "organism-based", "details": "in vivo, 48 h, time 2 day", "in_short": "as §1"}, "[9]": {"assay": "Toxicity in Balb/C mouse", "details": "in vivo"}}, "note": "The source made the active and inactive calls. The rule behind the calls is not given here."}
{"molecule": "COc1ccc(/C=C\\c2cc(OC)c(OC)c(OC)c2)cc1O", "note": "[COMBRETASTATIN A4]", "values": [{"measurement": "IC50", "setting": "[1]", "value": 1.32, "unit": "µM"}]}
{"molecule": "C=C1C(=O)N(c2cc(OC)c(OC)c(OC)c2)[C@@H]1c1ccc(OC)c(O)c1", "values": [{"measurement": "IC50", "setting": "[2]", "value": 4600, "unit": "nM"}, {"measurement": "IC50", "setting": "[3]", "value": "> 10000", "unit": "nM"}, {"measurement": "IC50", "setting": "[4]", "value": 3500, "unit": "nM"}, {"measurement": "IC50", "setting": "[5]", "value": 5500, "unit": "nM"}, {"measurement": "IC50", "setting": "[1]", "value": "> 100", "unit": "µM"}]}
{"molecule": "COc1ccc([C@H]2[C@@H](C)C(=O)N2c2cc(OC)c(OC)c(OC)c2)cc1O", "values": [{"measurement": "IC50", "setting": "[2]", "value": 31, "unit": "nM"}, {"measurement": "IC50", "setting": "[3]", "value": 56, "unit": "nM"}, {"measurement": "IC50", "setting": "[4]", "value": 57, "unit": "nM"}, {"measurement": "IC50", "setting": "[5]", "value": 63, "unit": "nM"}, {"measurement": "IC50", "setting": "[1]", "value": 3.5, "unit": "µM"}, {"measurement": "TGI", "setting": "[6]", "value": "Active"}, {"measurement": "Activity", "setting": "[7]", "value": "Non-Toxic"}, {"measurement": "Activity", "setting": "[8]", "value": "Non-Toxic"}, {"measurement": "LD50", "setting": "[9]", "value": "> 500", "unit": "mg/kg"}]}
{"molecule": "COc1cc2c(c(OC)c1OC)-c1ccc(OC)c(=O)cc1[C@@H](NC(C)=O)CC2", "note": "[COLCHICINE]", "values": [{"measurement": "LD50", "setting": "[9]", "value": 4, "unit": "mg/kg"}]}
{"molecule": "C=C1C(=O)N(c2cc(OC)c(OC)c(OC)c2)[C@H]1c1ccc(OC)c(O)c1", "values": [{"measurement": "IC50", "setting": "[2]", "value": 115, "unit": "nM"}, {"measurement": "IC50", "setting": "[3]", "value": 308, "unit": "nM"}, {"measurement": "IC50", "setting": "[4]", "value": 114, "unit": "nM"}, {"measurement": "IC50", "setting": "[5]", "value": 243, "unit": "nM"}, {"measurement": "IC50", "setting": "[1]", "value": 6.6, "unit": "µM"}]}
